Legend:
Adenosine receptor A3 [1] = biological target: T1, Adenosine receptor A3 (Homo sapiens, UniProt P0DMS8); experiment: biochemical
T1 sequence (P0DMS8 whole entry): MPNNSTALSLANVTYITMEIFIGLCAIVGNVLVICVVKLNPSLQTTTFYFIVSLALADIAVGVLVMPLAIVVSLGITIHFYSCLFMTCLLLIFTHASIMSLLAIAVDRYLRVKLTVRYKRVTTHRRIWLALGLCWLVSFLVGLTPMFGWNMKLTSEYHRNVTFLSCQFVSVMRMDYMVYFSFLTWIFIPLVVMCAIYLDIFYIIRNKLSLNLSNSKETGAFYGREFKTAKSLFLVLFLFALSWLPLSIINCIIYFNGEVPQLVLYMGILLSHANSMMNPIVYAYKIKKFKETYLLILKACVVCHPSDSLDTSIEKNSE

Adenosine receptor A2a [2] = biological target: T2, Adenosine receptor A2a (Homo sapiens, UniProt P29274); experiment: Displacement of [3H]-SCH- 58261 from human adenosine A2A receptor expressed in CHO cells; range 1220-1590; format: cell-based
Adenosine receptor A2b [3] = biological target: T3, Adenosine receptor A2b (Homo sapiens, UniProt P29275); experiment: Displacement of [3H]DPCPX from Adenosine A2b receptor expressed in […]; range 226-301; format: cell-based
T3 sequence (P29275 whole entry): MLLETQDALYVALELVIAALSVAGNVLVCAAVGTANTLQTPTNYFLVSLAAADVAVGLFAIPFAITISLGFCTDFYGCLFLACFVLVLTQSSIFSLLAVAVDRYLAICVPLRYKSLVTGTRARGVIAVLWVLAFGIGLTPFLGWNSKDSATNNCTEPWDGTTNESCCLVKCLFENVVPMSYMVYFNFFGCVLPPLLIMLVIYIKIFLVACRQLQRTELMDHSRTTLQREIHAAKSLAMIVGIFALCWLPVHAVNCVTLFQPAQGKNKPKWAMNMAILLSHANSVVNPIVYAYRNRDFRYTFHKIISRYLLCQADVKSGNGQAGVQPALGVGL

[4] = biological target: T4, Adenosine receptor A3 (Homo sapiens) (UniProt P0DMS8); conditions: CHO, 1 uM
T4 sequence (whole entry): T1 sequence (P0DMS8 whole entry)

Adenosine receptor A1 [5] = biological target: T5, Adenosine receptor A1 (Homo sapiens, UniProt P30542); experiment: Displacement of [3H]DPCPX from human adenosine A1 receptor expressed in CHO cells; range 928-1297; format: cell-based
T5 sequence (P30542 whole entry): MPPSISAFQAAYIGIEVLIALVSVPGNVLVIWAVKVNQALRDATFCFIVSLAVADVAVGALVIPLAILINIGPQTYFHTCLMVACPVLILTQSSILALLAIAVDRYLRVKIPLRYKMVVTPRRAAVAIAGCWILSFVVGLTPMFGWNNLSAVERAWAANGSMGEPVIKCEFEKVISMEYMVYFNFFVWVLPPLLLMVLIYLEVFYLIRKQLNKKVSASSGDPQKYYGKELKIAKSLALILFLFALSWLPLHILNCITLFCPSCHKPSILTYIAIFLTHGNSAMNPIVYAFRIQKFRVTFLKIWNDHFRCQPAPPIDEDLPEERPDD

[6] = biological target: Adenosine receptors; A1 & A3 (Homo sapiens) (UniProt P30542+P0DMS8); experiment: Ratio of binding affinity of human A1 receptor to that of human A3 receptor; format: protein assay
Method in brief: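 Ki ratio from displacement in CHO membranes, 6–8 concentrations, n=3-6, filtration counting. A1: 1 nM [3H]DPCPX, 50 μg protein, 120 min at 25 °C, nonspecific with 10 μM CHA. A3: 1 nM [3H]MRE3008-F20, 50 μg protein, Tris/10 mM MgCl2 pH 7.4, 120 min at 4 °C, nonspecific with 1 μM MRE3008-F20.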

Adenosine receptor A3 [7] = biological target: T1, Adenosine receptor A3; experiment: Inhibition of cAMP accumulation in CHO cells expressing human adenosine A3 receptor; range 1.7-4.2; format: functional, cell-based
[8] = biological target: Adenosine receptors; A2b & A3 (Homo sapiens) (UniProt P29275+P0DMS8); experiment: Ratio of binding affinity of human A2B receptor to that of human A3 receptor; format: protein assay
Method in brief: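 Ki ratio, n=3-6, 6–8 concentrations. A2B in HEK-293 membranes (20 μg): 40 nM [3H]DPCPX, 50 mM Tris HCl, 10 mM MgCl2, 1 mM EDTA, 0.1 mM benzamidine pH 7.4, 2 IU/mL adenosine deaminase, 60 min at 25 °C, nonspecific with 100 μM NECA. A3 in CHO membranes (50 μg): 1 nM [3H]MRE3008-F20, 120 min at 4 °C.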

[9] = biological target: T4, Adenosine receptor A3 (Homo sapiens); experiment: Percentage of blockade by 1 uM of the inhibition by 100 nM IB-MECA-inhibited cAMP accumulation in CHO cells expressing human adenosine A3 receptor.; format: functional, cell-based
Method in brief: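 CHO cells stably expressing human A3 receptor; membranes in 50 mM Tris HCl, 10 mM MgCl2, 1 mM EDTA pH 7.4 with 5 μM GTP, 0.5 mM […] and 2.0 IU/mL adenosine deaminase. Preincubated 10 min at 37 °C, then IB-MECA (100 nM) and/or antagonist with 1 mM ATP and 10 μM forskolin for 10 min. Boiled 2 min. cAMP read by [3H]cAMP competition with adrenal binding protein.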

Adenosine receptor A3 [10] = biological target: T1, Adenosine receptor A3; experiment: Displacement of [3H]MRE3008-F20 from human adenosine A3 receptor expressed in CHO cells; range 17-36; format: cell-based
Adenosine receptor A2b [11] = biological target: T3, Adenosine receptor A2b; experiment: Displacement of [3H]DPCPX from Adenosine A2b receptor expressed in CHO cells; format: cell-based
Adenosine receptor A2a [12] = biological target: T2, Adenosine receptor A2a; experiment: Displacement of [3H]-SCH- 58261 from human adenosine A2A receptor expressed in CHO cells; range 1770-2327; format: cell-based
Adenosine receptor A1 [13] = biological target: T5, Adenosine receptor A1; experiment: Displacement of [3H]DPCPX from human adenosine A1 receptor expressed in CHO cells; range 191-339; format: cell-based
Adenosine receptor A2a [14] = biological target: T2, Adenosine receptor A2a; experiment: Displacement of [3H]-SCH- 58261 from human adenosine A2A receptor expressed in CHO cells; range 632-1003; format: cell-based
Method in brief: (§1)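 Membranes from CHO cells stably expressing human A2A receptor, grown in DMEM/F12 without nucleosides, resuspended in 50 mM Tris HCl, 10 mM MgCl2, pH 7.4; 50 μg protein/assay. Competition with [3H]SCH 58261 at 6–8 or more compound concentrations, 60 min at 25 °C; nonspecific binding with 50 μM NECA. Filtration on GF/B filters, scintillation counting; n=3-6.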

Adenosine receptor A2b [15] = biological target: T3, Adenosine receptor A2b; experiment: Displacement of [3H]DPCPX from Adenosine A2b receptor expressed in HEK-293 cells; range 432-469
Adenosine receptor A1 [16] = biological target: T5, Adenosine receptor A1; experiment: Displacement of [3H]DPCPX from human adenosine A1 receptor expressed in CHO cells; range 885-1163; format: cell-based
Adenosine receptor A3 [17] = biological target: T1, Adenosine receptor A3; experiment: Displacement of [3H]MRE3008-F20 from human adenosine A3 receptor expressed in CHO cells; range 2.13-3.62; format: cell-based
[18] = biological target: T4, Adenosine receptor A3 (Homo sapiens); conditions: CHO, 1 uM; remark: listed apart in the source
Adenosine receptor A2a [19] = biological target: T2, Adenosine receptor A2a; experiment: Displacement of [3H]-SCH- 58261 from human adenosine A2A receptor expressed in CHO cells; range 36-55; format: cell-based
Method in brief: as §1

Adenosine receptor A1 [20] = biological target: T5, Adenosine receptor A1; experiment: Displacement of [3H]DPCPX from human adenosine A1 receptor expressed in CHO cells; range 134-229; format: cell-based
Adenosine receptor A2b [21] = biological target: T3, Adenosine receptor A2b; experiment: Displacement of [3H]DPCPX from Adenosine A2b receptor expressed in CHO cells; range 343-468; format: cell-based; conditions: in the assay text read “HEK-293 cells” for “CHO cells”
Method in brief: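 Human recombinant A2B receptor was expressed in HEK-293 cell membranes (20 μg protein). Incubated with 40 nM [3H]DPCPX in 50 mM Tris HCl, 10 mM MgCl2, 1 mM EDTA, 0.1 mM benzamidine, pH 7.4, with 2 IU/mL adenosine deaminase, at least 6–8 test concentrations, 60 min, 25 °C. Nonspecific binding was taken with 100 μM NECA; n=3-6.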

Adenosine receptor A3 [22] = biological target: T1, Adenosine receptor A3; experiment: Displacement of [3H]MRE3008-F20 from human adenosine A3 receptor expressed in CHO cells; range 1061-1245; format: cell-based
[23] = biological target: T4, Adenosine receptor A3 (Homo sapiens); conditions: CHO, 1 uM; remark: listed apart in the source
Adenosine receptor A2a [24] = biological target: T2, Adenosine receptor A2a; experiment: Displacement of [3H]-SCH- 58261 from human adenosine A2A receptor expressed in CHO cells; range 70-130; format: cell-based
Method in brief: as §1

Adenosine receptor A3 [25] = biological target: T1, Adenosine receptor A3; experiment: Displacement of [3H]MRE3008-F20 from human adenosine A3 receptor expressed in CHO cells; range 0.52-0.68; format: cell-based
Adenosine receptor A1 [26] = biological target: T5, Adenosine receptor A1; experiment: Displacement of [3H]-DPCPX from human adenosine A1 receptor expressed in CHO cells; range 213-281; format: cell-based
Adenosine receptor A3 [27] = biological target: T1, Adenosine receptor A3; experiment: Inhibition of cAMP accumulation in CHO cells expressing human adenosine A3 receptor; range 3.0-6.9; format: functional, cell-based
Adenosine receptor A2b [28] = biological target: T3, Adenosine receptor A2b; experiment: Displacement of [3H]DPCPX from Adenosine A2b receptor expressed in […]; range 56-89; format: cell-based

T2 sequence (P29274 whole entry): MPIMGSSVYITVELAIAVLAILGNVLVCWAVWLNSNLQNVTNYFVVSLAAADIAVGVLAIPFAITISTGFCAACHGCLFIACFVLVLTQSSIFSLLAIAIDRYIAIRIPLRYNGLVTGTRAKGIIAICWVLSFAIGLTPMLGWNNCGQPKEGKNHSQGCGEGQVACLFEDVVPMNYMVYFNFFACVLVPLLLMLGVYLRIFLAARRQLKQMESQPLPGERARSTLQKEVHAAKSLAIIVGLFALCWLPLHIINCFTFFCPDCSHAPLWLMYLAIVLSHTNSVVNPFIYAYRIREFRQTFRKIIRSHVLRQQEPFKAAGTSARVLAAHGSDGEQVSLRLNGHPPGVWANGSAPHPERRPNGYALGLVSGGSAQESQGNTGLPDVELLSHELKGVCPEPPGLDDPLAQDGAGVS

Question: Which Ki (Adenosine receptor A3 [1]) does the source give for `COc1ccc(NC(=O)Nc2nc3nn(C)cc3c3nc(-c4ccco4)nn23)cc1` here?
Answer: Its Ki is 0.2 nM.

Question: And the Ki (Adenosine receptor A2a [2])?
Answer: Its Ki is 1390 nM.

Question: And the Ki (Adenosine receptor A2b [3])?
Answer: The Ki was 261 nM.

Question: And the inhibition [4]?
Answer: Its inhibition is 94%.

Question: And the Ki (Adenosine receptor A1 [5])?
Answer: The Ki was 1100 nM.

Question: And the Ratio [6]?
Answer: The Ratio was 5480.

Question: And the IC50 (Adenosine receptor A3 [7])?
Answer: The IC50 was 2.7 nM.

Question: What about the Ratio [8] of the same compound?
Answer: The Ratio was 1300.

Question: `COc1ccc(NC(=O)Nc2nc3nn(CCc4cc(Br)c(Br)cc4Br)cc3c3nc(-c4ccco4)nn23)cc1` was tested. Which inhibition [9] did it give?
Answer: The inhibition was 50%.

Question: What about the Ki (Adenosine receptor A3 [10]) of the same compound?
Answer: The Ki was 25 nM.

Question: What about the Ki (Adenosine receptor A2b [11]) of the same compound?
Answer: Its Ki is greater than 10000 nM.

Question: What about the Ratio [6] of the same compound?
Answer: The Ratio was 10.2.

Question: And the Ki (Adenosine receptor A2a [12])?
Answer: Its Ki is 2030 nM.

Question: What about the Ki (Adenosine receptor A1 [13]) of the same compound?
Answer: The Ki was 255 nM.

Question: What about the Ratio [8] of the same compound?
Answer: The Ratio was greater than 400.

Question: With `CC(C)(C)n1cc2c(nc(NC(=O)Nc3cccc(Cl)c3)n3nc(-c4ccco4)nc23)n1` as the compound, how does the Ki (Adenosine receptor A2a [14]) read?
Answer: Its Ki is 796 nM.

Question: What about the Ki (Adenosine receptor A2b [15]) of the same compound?
Answer: The Ki was 450 nM.

Question: What about the Ki (Adenosine receptor A1 [16]) of the same compound?
Answer: The Ki was 1020 nM.

Question: And the Ratio [6]?
Answer: The Ratio was 365.

Question: What about the Ki (Adenosine receptor A3 [17]) of the same compound?
Answer: The Ki was 2.78 nM.

Question: What about the inhibition [18] of the same compound?
Answer: The inhibition was 70%.

Question: What about the Ratio [8] of the same compound?
Answer: The Ratio was 162.

Question: Which Ki (Adenosine receptor A2a [19]) does the source give for `CC(C)(C)n1cc2c(nc(N)n3nc(-c4ccco4)nc23)n1` here?
Answer: Its Ki is 45 nM.

Question: What about the Ki (Adenosine receptor A1 [20]) of the same compound?
Answer: The Ki was 175 nM.

Question: What about the inhibition [9] of the same compound?
Answer: The inhibition was 9%.

Question: And the Ratio [6]?
Answer: Its Ratio is 0.15.

Question: What about the Ki (Adenosine receptor A2b [21]) of the same compound?
Answer: The Ki was 400 nM.

Question: What about the Ki (Adenosine receptor A3 [22]) of the same compound?
Answer: The Ki was 1150 nM.

Question: And the Ratio [8]?
Answer: The Ratio was 0.35.

Question: How did the inhibition [23] turn out when `CCCCn1cc2c(nc(NC(=O)Nc3cccc(Cl)c3)n3nc(-c4ccco4)nc23)n1` was run?
Answer: Its inhibition is 85%.

Question: And the Ki (Adenosine receptor A2a [24])?
Answer: Its Ki is 95 nM.

Question: What about the Ki (Adenosine receptor A3 [25]) of the same compound?
Answer: The Ki was 0.6 nM.

Question: What about the Ratio [6] of the same compound?
Answer: The Ratio was 408.

Question: And the Ki (Adenosine receptor A1 [26])?
Answer: The Ki was 245 nM.

Question: What about the IC50 (Adenosine receptor A3 [27]) of the same compound?
Answer: Its IC50 is 4.5 nM.

Question: And the Ki (Adenosine receptor A2b [28])?
Answer: Its Ki is 70 nM.

Question: And the Ratio [8]?
Answer: The Ratio was 116.

Reference: ChEMBL document CHEMBL1133118 (J Med Chem, 2000)
